{"source": "ChEMBL document CHEMBL1148147", "about": "“New oplopane and eremophilane derivatives from Robinsonecio gerberifolius” (J Nat Prod, 2003)", "format_in_all_cases": "functional, cell-based", "key": {"K562": {"tested_on": "K562", "experiment": "Cytotoxicity against human K562 cells", "in_short": "(§1)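 Human cancer cell lines (HCT-15 colon, MCF-7 breast, U-251 central nervous system, PC-3 prostate, K562 leukemia) tested over a dose range using the National Cancer Institute cytotoxicity screening protocol.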"}, "PC-3": {"tested_on": "PC-3", "experiment": "Cytotoxicity against human PC3 cells", "in_short": "as §1"}, "U-251": {"tested_on": "U-251", "experiment": "Cytotoxicity against human U251 cells", "in_short": "as §1"}, "HCT-15": {"tested_on": "HCT-15", "experiment": "Cytotoxicity against human HCT15 cells", "in_short": "as §1"}, "MCF7": {"tested_on": "MCF7", "experiment": "Cytotoxicity against human MCF7 cells", "in_short": "as §1"}}, "note": "Active and inactive are the calls of the source. No cut-off for these calls is given here.", "data": [{"smiles": "C/C=C(/C)C(=O)O[C@H]1C[C@@H](O)C2=CC(=O)C(=C(C)C)C[C@]2(C)[C@H]1C", "values": [{"measurement": "IC50", "setting": "K562", "value": "> 100", "unit": "µM"}, {"measurement": "IC50", "setting": "PC-3", "value": 33.2, "unit": "µM"}, {"measurement": "IC50", "setting": "U-251", "value": 24.1, "unit": "µM"}, {"measurement": "IC50", "setting": "HCT-15", "value": "> 100", "unit": "µM"}, {"measurement": "IC50", "setting": "MCF7", "value": "> 100", "unit": "µM"}]}, {"smiles": "C/C=C(/C)C(=O)O[C@H]1C[C@@H](O)C2=CC(=O)C(C(C)(C)O)=C[C@]2(C)[C@H]1C", "values": [{"measurement": "Activity", "setting": "K562", "value": "inactive"}, {"measurement": "Activity", "setting": "PC-3", "value": "inactive"}, {"measurement": "Activity", "setting": "U-251", "value": "inactive"}, {"measurement": "Activity", "setting": "HCT-15", "value": "inactive"}, {"measurement": "Activity", "setting": "MCF7", "value": "inactive"}]}, {"smiles": "C/C=C(/C)C(=O)O[C@H]1C[C@H]2O[C@]23Cc2occ(C)c2C[C@]3(C)[C@H]1C", "values": [{"measurement": "Activity", "setting": "K562", "value": "inactive"}, {"measurement": "Activity", "setting": "PC-3", "value": "inactive"}, {"measurement": "Activity", "setting": "U-251", "value": "inactive"}, {"measurement": "Activity", "setting": "HCT-15", "value": "inactive"}, {"measurement": "Activity", "setting": "MCF7", "value": "inactive"}]}, {"smiles": "COc1cccc2c1C(=O)c1c(O)c3c(c(O)c1C2=O)C[C@@](O)(C(=O)CO)C[C@@H]3O[C@H]1C[C@H](N)[C@H](O)[C@H](C)O1", "note": "[DOXORUBICIN]", "values": [{"measurement": "IC50", "setting": "PC-3", "value": 0.32, "unit": "µM"}]}, {"smiles": "C=C1C[C@@H](OC(C)=O)[C@@H](C(C)C)[C@@H]2[C@@H](C(C)=O)[C@@H](OC(=O)/C(C)=C\\C)C[C@@H]12", "values": [{"measurement": "IC50", "setting": "K562", "value": 13, "unit": "µM"}, {"measurement": "IC50", "setting": "PC-3", "value": 78.7, "unit": "µM"}, {"measurement": "IC50", "setting": "U-251", "value": 13, "unit": "µM"}, {"measurement": "IC50", "setting": "HCT-15", "value": 43.6, "unit": "µM"}, {"measurement": "IC50", "setting": "MCF7", "value": 33.9, "unit": "µM"}]}, {"smiles": "C/C=C(/C)C(=O)O[C@H]1C[C@@H](OC(=O)/C(C)=C/C)C2=CC(=O)C(=C(C)C)C[C@]2(C)[C@H]1C", "values": [{"measurement": "IC50", "setting": "K562", "value": 51.1, "unit": "µM"}, {"measurement": "IC50", "setting": "PC-3", "value": 10.7, "unit": "µM"}, {"measurement": "IC50", "setting": "U-251", "value": 17.6, "unit": "µM"}, {"measurement": "IC50", "setting": "HCT-15", "value": 12.8, "unit": "µM"}, {"measurement": "IC50", "setting": "MCF7", "value": 21, "unit": "µM"}]}, {"smiles": "C/C=C(/C)C(=O)O[C@H]1C[C@@H](O)C2=CC(=O)C(C(C)(C)OO)=C[C@]2(C)[C@H]1C", "values": [{"measurement": "IC50", "setting": "K562", "value": 46.3, "unit": "µM"}, {"measurement": "IC50", "setting": "PC-3", "value": 16.5, "unit": "µM"}, {"measurement": "IC50", "setting": "U-251", "value": 33.7, "unit": "µM"}, {"measurement": "IC50", "setting": "HCT-15", "value": "> 100", "unit": "µM"}, {"measurement": "IC50", "setting": "MCF7", "value": "> 100", "unit": "µM"}]}]}
